Results reported in ChEMBL document CHEMBL3217426, “Synthesis and in vitro biological evaluation of pyrazole group-containing analogues for PDE10A” (Medchemcomm, 2013).

Tests used:
[1] = molecular target: cAMP and cAMP-inhibited cGMP 3',5'-cyclic phosphodiesterase 10A (Homo sapiens, UniProt Q9Y233); assay: Inhibition of human recombinant PDE10A catalytic domain assessed reduction in [3H]cAMP hydrolysis preincubated with enzyme for 5 mins prior to substrate addition measured after 20 mins by scintillation proximity assay
Chain of cAMP and cAMP-inhibited cGMP 3',5'-cyclic phosphodiesterase 10A (Q9Y233 whole entry, the tested form may be a part): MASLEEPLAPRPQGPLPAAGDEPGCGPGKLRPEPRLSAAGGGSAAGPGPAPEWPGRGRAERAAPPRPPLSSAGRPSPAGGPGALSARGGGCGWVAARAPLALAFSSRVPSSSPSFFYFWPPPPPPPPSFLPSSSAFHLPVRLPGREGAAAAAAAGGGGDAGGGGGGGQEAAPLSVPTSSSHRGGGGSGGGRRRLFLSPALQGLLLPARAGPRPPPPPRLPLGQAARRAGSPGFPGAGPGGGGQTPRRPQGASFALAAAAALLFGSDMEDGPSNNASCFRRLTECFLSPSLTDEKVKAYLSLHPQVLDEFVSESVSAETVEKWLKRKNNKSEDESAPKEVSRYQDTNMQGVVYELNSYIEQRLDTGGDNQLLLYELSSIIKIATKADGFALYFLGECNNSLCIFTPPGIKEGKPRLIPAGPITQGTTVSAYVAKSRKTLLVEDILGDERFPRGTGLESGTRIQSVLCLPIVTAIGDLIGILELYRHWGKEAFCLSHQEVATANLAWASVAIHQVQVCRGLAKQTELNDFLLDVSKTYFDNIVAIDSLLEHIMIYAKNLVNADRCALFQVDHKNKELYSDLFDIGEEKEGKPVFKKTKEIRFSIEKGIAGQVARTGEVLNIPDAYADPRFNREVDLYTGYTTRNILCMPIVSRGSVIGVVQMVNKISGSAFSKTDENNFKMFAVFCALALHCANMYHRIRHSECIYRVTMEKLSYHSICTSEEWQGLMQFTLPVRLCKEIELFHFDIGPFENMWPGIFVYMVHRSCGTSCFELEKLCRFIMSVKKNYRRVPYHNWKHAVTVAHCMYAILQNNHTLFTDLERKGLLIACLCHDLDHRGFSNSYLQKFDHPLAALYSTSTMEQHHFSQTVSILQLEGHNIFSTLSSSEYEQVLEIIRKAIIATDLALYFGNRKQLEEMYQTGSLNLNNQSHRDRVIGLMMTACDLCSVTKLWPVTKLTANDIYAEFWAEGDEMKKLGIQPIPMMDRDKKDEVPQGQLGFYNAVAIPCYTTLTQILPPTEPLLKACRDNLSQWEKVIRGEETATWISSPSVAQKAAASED
In short: (§1)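 [3H]cAMP (40 nCi/mL, 1/3 Km) was added, then 20 min on ice (~30% turnover). Stopped with yttrium silicate SPA beads, settled 1.5 h at room temperature, CPM counted. IC50 from one-site competitive nonlinear fit, at least two independent runs.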

[2] = molecular target: cGMP-inhibited 3',5'-cyclic phosphodiesterase 3A (Homo sapiens, UniProt Q14432); assay: Inhibition of human recombinant PDE3A assessed reduction in [3H]cAMP hydrolysis preincubated with enzyme for 5 mins prior to substrate addition measured after 20 mins by scintillation proximity assay; in short: as §1
Chain of cGMP-inhibited 3',5'-cyclic phosphodiesterase 3A (Q14432 whole entry): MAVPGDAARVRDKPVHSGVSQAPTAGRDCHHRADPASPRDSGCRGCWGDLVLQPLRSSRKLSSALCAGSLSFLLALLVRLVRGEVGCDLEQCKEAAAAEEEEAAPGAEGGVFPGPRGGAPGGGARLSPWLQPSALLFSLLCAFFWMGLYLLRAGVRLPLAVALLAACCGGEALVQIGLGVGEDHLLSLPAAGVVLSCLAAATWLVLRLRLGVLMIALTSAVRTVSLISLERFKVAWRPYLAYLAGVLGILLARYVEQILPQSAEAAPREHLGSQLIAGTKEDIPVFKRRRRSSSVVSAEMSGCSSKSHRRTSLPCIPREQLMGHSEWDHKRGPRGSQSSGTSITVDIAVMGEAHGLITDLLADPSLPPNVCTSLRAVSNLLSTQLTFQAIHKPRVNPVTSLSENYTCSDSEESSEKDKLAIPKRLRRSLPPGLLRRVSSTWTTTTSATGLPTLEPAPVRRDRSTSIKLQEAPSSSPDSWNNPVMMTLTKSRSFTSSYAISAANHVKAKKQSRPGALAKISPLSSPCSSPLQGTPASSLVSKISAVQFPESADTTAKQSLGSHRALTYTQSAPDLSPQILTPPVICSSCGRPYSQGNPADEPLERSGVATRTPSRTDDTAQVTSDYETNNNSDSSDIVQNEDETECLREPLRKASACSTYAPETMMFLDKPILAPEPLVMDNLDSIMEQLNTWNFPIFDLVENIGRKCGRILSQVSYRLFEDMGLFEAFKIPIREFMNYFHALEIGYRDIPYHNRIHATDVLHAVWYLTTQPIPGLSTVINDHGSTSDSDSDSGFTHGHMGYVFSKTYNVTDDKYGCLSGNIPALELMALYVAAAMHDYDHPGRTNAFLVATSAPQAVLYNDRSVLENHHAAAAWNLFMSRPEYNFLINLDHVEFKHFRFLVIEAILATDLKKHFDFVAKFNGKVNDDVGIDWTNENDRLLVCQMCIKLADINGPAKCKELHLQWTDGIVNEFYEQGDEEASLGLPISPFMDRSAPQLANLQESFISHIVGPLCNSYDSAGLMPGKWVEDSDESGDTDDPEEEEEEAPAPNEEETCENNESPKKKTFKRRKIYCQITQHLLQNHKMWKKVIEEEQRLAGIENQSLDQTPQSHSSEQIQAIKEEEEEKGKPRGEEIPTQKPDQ

[3] = molecular target: cGMP-inhibited 3',5'-cyclic phosphodiesterase 3B (Homo sapiens, UniProt Q13370); assay: Inhibition of human recombinant PDE3B assessed reduction in [3H]cAMP hydrolysis preincubated with enzyme for 5 mins prior to substrate addition measured after 20 mins by scintillation proximity assay; in short: as §1
Chain of cGMP-inhibited 3',5'-cyclic phosphodiesterase 3B (Q13370 whole entry): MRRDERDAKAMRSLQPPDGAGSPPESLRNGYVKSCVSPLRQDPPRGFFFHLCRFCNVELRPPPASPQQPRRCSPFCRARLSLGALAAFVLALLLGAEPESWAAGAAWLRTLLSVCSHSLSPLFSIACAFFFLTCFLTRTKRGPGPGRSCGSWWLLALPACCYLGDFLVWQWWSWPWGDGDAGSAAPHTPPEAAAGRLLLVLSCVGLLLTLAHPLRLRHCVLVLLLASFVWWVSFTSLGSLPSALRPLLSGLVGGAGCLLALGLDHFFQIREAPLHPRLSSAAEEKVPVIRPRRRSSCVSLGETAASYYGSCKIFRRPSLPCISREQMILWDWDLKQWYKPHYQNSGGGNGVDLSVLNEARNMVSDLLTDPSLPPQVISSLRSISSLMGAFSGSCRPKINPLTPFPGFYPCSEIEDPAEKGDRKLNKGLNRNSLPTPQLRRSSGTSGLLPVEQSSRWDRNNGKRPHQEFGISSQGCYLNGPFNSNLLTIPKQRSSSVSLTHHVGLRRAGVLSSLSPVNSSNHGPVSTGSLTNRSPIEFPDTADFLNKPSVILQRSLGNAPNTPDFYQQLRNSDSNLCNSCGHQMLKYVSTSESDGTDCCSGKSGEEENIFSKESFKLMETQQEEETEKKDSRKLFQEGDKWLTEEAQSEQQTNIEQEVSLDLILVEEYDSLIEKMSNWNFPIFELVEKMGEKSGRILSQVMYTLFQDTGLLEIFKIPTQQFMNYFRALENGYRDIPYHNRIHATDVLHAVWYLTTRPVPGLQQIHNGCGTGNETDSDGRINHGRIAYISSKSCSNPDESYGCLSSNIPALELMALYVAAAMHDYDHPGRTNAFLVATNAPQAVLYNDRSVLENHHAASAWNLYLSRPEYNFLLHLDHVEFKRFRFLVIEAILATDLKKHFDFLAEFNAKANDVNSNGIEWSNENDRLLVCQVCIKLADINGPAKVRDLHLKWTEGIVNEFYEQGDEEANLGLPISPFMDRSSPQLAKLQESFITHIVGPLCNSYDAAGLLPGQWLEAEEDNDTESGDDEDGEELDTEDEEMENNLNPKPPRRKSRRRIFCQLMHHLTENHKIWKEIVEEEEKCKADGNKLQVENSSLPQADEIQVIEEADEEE

[4] = molecular target: 3',5'-cyclic-AMP phosphodiesterase 4A (Homo sapiens, UniProt P27815); assay: Inhibition of human recombinant PDE4A assessed reduction in [3H]cAMP hydrolysis preincubated with enzyme for 5 mins prior to substrate addition measured after 20 mins by scintillation proximity assay; in short: as §1
Chain of 3',5'-cyclic-AMP phosphodiesterase 4A (P27815 whole entry): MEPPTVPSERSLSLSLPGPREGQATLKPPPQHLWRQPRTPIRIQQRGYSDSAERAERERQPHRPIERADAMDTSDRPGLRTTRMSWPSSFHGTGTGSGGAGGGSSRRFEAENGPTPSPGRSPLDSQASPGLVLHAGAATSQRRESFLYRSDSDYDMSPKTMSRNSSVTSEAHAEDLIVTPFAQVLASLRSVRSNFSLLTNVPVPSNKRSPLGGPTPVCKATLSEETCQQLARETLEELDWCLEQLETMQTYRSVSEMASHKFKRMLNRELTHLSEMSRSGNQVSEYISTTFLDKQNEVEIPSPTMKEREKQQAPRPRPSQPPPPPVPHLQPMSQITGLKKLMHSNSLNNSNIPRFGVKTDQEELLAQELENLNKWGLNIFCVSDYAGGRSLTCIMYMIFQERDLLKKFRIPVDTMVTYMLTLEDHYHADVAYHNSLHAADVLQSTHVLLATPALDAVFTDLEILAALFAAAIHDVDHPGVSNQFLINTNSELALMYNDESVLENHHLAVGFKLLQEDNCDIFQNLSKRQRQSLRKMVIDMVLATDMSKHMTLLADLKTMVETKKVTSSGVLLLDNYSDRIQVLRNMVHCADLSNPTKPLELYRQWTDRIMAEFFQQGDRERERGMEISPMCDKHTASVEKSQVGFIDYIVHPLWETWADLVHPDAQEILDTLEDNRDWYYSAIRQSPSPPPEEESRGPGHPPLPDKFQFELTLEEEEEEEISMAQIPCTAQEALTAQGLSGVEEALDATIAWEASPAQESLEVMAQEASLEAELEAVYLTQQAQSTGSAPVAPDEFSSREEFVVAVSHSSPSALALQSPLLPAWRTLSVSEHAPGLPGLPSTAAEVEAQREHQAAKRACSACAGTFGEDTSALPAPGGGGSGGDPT

[5] = molecular target: 3',5'-cyclic-AMP phosphodiesterase 4B (Homo sapiens, UniProt Q07343); assay: Inhibition of human recombinant PDE4B assessed reduction in [3H]cAMP hydrolysis preincubated with enzyme for 5 mins prior to substrate addition measured after 20 mins by scintillation proximity assay; in short: as §1
Chain of 3',5'-cyclic-AMP phosphodiesterase 4B (Q07343 whole entry): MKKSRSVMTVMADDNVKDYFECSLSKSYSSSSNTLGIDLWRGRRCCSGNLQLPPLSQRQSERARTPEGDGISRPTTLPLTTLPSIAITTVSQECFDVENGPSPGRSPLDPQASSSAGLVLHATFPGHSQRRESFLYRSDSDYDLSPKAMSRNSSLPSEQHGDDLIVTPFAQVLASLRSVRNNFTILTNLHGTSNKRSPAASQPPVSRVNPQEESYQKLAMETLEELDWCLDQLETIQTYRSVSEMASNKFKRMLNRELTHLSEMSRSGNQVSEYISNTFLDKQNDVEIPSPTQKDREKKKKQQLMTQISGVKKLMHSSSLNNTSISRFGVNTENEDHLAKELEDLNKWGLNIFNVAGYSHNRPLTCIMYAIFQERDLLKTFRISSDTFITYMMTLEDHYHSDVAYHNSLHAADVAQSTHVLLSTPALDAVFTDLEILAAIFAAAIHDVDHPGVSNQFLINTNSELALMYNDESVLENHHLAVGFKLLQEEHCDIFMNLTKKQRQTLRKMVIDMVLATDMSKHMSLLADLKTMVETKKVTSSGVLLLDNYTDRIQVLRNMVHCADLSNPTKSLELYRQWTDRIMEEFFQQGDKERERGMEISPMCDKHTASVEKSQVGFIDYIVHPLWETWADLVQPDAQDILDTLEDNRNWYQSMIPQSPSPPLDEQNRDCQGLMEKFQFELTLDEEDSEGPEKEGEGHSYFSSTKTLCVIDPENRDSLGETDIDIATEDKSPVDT

| Compound | IC50 [1] [µM] | IC50 [2] [µM] | IC50 [3] [µM] | IC50 [4] [µM] | IC50 [5] [µM] |
| --- | --- | --- | --- | --- | --- |
| COc1ccc2nc(CNc3ccc(-c4nn(C)cc4-c4ccncc4)cc3)ccc2c1 | 7.5 |  |  |  |  |
| COc1cccc2ccc(CNc3ccc(-c4nn(C)cc4-c4ccncc4)cc3)nc12 | 10.9 |  |  |  |  |
| COc1ccc2nc(CNc3ccc(-c4c(-c5ccncc5)cnn4C)cc3)ccc2c1 | 4.25 |  |  |  |  |
| COc1cccc2nc(COc3ccc(-c4nn(C)cc4-c4ccncc4)cc3)ccc12 | 0.06 |  |  |  |  |
| COc1cc(COc2ccc(-c3nn(C)cc3-c3ccncc3)cc2)nc2ccccc12 | 0.00028 | 27.5 | 3.85 | 2.56 | 1.79 |
| COc1cccc2ccc(CSc3ccc(-c4c(-c5ccncc5)cnn4C)cc3)nc12 | 3.05 |  |  |  |  |
| COc1cc(CSc2ccc(-c3nn(C)cc3-c3ccncc3)cc2)nc2ccccc12 | 0.168 |  |  |  |  |
| COc1cccc2ccc(CNc3ccc(-c4c(-c5ccncc5)cnn4C)cc3)nc12 | 4.6 |  |  |  |  |
| COc1ccc2ccc(COc3ccc(-c4nn(C)cc4-c4ccncc4)cc3)nc2c1 | 0.046 |  |  |  |  |
| COc1cccc2ccc(COc3ccc(-c4nn(C)cc4-c4ccncc4)cc3)nc12 | 0.0415 |  |  |  |  |
| COc1ccc2ccc(CSc3ccc(-c4c(-c5ccncc5)cnn4C)cc3)nc2c1 | 0.635 |  |  |  |  |
| COc1ccc2nc(CSc3ccc(-c4c(-c5ccncc5)cnn4C)cc3)ccc2c1 | 0.61 |  |  |  |  |
| COc1ccc2nc(COc3ccc(-c4nn(C)cc4-c4ccncc4)cc3)ccc2c1 | 0.00182 | 78 | 9.75 | 3.37 | 2.56 |
| COc1cc2ccccc2nc1COc1ccc(-c2c(-c3ccncc3)cnn2C)cc1 | 0.00024 | 18.7 | 16.9 | 199 | 31.5 |
| COc1cc(CNc2ccc(-c3nn(C)cc3-c3ccncc3)cc2)nc2ccccc12 | 13.9 |  |  |  |  |
| COc1cccc2nc(COc3ccc(-c4c(-c5ccncc5)cnn4C)cc3)ccc12 | 0.0814 |  |  |  |  |
| COc1cc(COc2ccc(-c3c(-c4ccncc4)cnn3C)cc2)nc2ccccc12 | 0.00036 | 29 | 4.8 | 4.18 | 5.06 |
| COc1ccc2ccc(COc3ccc(-c4c(-c5ccncc5)cnn4C)cc3)nc2c1 | 0.095 |  |  |  |  |
| COc1cc(CSc2ccc(-c3c(-c4ccncc4)cnn3C)cc2)nc2ccccc12 | 1.85 |  |  |  |  |
| COc1ccc2ccc(CSc3ccc(-c4nn(C)cc4-c4ccncc4)cc3)nc2c1 | 0.4 |  |  |  |  |
| COc1cc(CNc2ccc(-c3c(-c4ccncc4)cnn3C)cc2)nc2ccccc12 | 0.645 |  |  |  |  |
| COc1cccc2ccc(COc3ccc(-c4c(-c5ccncc5)cnn4C)cc3)nc12 | 0.199 |  |  |  |  |
| COc1ccc2nc(CSc3ccc(-c4nn(C)cc4-c4ccncc4)cc3)ccc2c1 | 0.415 |  |  |  |  |
| COc1ccc2nc(COc3ccc(-c4c(-c5ccncc5)cnn4C)cc3)ccc2c1 | 0.00178 | 1.5 | 3 | 5.6 | 7.1 |
| COc1cccc2ccc(CSc3ccc(-c4nn(C)cc4-c4ccncc4)cc3)nc12 | 0.635 |  |  |  |  |
| COc1ccc2ccc(CNc3ccc(-c4c(-c5ccncc5)cnn4C)cc3)nc2c1 | 5.15 |  |  |  |  |
| COc1cc2ccccc2nc1COc1ccc(-c2nn(C)cc2-c2ccncc2)cc1 | 0.0004 | 123 | 82.7 | 3.85 | 3.43 |
| COc1ccc2ccc(CNc3ccc(-c4nn(C)cc4-c4ccncc4)cc3)nc2c1 | 7.4 |  |  |  |  |
